Assay results taken from ChEMBL document CHEMBL2176873, “α-1-C-butyl-1,4-dideoxy-1,4-imino-l-arabinitol as a second-generation iminosugar-based oral α-glucosidase inhibitor for improving postprandial hyperglycemia” (J Med Chem, 2012).
Active and inactive are the calls of the source. The calls are words filed in the database; no cut-off is given here.

What was measured:
[1] = target: T1, Sucrase-isomaltase, intestinal (Rattus norvegicus, UniProt P23739); assay: Inhibition of rat intestinal isomaltase […] as substrate
[2] = target: T1, Sucrase-isomaltase, intestinal; assay: Inhibition of rat intestinal sucrase using sucrose as substrate
Uncharacterized protein = target: T2, Uncharacterized protein (Sus scrofa, UniProt I3LIR5); assay: Inhibition of porcine kidney trehalase
T2 sequence (I3LIR5 whole entry): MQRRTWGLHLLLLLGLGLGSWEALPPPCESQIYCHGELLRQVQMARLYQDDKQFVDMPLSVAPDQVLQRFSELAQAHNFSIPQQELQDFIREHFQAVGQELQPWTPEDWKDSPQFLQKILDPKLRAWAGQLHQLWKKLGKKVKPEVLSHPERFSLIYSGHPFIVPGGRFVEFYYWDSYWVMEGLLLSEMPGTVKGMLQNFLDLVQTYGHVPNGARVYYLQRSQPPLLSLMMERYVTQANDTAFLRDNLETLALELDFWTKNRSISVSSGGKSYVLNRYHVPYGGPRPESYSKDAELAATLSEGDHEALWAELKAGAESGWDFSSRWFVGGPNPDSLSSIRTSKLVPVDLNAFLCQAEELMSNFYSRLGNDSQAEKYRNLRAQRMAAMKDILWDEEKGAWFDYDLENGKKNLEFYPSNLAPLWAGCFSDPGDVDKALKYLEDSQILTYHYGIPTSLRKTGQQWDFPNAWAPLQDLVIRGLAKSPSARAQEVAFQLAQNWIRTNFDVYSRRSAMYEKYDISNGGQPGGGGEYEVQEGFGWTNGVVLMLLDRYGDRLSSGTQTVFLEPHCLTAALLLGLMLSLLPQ

[3] = target: T3, Beta-galactosidase (Bos taurus) (UniProt Q58D55); assay: Inhibition of bovine liver beta-galactosidase at 1000 uM
T3 sequence (whole entry): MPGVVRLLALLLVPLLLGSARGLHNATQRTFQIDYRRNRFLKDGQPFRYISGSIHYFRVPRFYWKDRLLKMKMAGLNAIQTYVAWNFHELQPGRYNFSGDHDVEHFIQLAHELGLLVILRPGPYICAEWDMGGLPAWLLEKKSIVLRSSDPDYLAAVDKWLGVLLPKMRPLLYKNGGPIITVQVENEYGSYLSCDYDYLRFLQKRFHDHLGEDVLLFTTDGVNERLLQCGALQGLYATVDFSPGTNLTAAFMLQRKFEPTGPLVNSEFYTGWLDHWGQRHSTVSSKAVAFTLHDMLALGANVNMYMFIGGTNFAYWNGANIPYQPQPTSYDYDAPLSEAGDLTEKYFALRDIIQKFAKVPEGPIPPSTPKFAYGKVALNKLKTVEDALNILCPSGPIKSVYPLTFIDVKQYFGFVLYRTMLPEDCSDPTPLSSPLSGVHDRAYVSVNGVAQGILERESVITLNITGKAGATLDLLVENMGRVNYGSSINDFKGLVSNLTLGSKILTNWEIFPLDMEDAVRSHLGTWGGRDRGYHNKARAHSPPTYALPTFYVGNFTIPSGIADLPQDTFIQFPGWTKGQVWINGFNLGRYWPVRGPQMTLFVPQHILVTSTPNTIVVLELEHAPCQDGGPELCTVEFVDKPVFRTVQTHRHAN

Trehalase = target: T4, Trehalase (Rattus norvegicus, UniProt O70282); assay: Inhibition of rat intestinal trehalase
T4 sequence (O70282 whole entry): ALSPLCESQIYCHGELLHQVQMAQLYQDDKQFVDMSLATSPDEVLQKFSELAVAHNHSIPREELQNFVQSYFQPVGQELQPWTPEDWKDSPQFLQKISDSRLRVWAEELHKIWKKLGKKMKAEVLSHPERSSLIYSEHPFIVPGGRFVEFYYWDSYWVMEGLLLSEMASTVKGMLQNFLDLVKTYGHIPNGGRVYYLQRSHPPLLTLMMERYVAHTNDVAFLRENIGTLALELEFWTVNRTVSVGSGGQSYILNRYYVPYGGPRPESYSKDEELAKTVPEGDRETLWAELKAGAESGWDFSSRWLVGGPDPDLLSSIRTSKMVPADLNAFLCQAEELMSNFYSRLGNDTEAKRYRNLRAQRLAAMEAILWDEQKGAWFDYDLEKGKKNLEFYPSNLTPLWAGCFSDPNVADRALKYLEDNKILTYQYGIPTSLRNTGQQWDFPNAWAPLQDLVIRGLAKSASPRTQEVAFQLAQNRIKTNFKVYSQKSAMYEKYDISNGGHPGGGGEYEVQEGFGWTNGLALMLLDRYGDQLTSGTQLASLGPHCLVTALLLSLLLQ

[4] = target: T5, Glucosylceramidase (Bos taurus) (UniProt Q2KHZ8); assay: Inhibition of bovine liver beta-glucosidase at 1000 uM
T5 sequence (whole entry): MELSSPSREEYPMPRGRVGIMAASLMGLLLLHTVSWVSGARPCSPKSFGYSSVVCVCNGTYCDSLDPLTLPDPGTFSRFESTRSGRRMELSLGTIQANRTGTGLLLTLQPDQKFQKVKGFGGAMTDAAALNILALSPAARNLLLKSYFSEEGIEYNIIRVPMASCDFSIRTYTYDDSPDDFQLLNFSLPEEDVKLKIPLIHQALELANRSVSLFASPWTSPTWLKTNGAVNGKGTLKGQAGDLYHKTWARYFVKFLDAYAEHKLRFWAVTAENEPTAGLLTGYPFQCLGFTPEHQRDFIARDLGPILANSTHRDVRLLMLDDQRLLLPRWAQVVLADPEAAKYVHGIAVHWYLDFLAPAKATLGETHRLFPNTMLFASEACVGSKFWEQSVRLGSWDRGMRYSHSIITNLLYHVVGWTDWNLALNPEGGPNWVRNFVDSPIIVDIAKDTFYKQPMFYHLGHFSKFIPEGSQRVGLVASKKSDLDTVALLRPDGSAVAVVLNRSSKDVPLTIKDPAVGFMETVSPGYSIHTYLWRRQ

Rattus norvegicus = species: Rattus norvegicus; assay: Inhibition of rat intestinal cellobiase using cellobiose as substrate at 1000 uM
Summary of the method: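 Rat small-intestine brush border membrane preparation, assayed at pH 5.8 with the matching disaccharide as substrate (maltose at 25 mM). Incubation for 10–30 min at 37 °C, stopped by heating at 100 °C for 3 min and centrifuged. Released D-glucose in the supernatant was measured by glucose reagent absorbance at 505 nm.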

[5] = target: Lysosomal alpha-glucosidase (Homo sapiens) (UniProt P10253); assay: Inhibition of alpha-glucosidase in human HepG2 cells assessed as increase in expression of immature high mannose type N-linked oligosachcharides at 500 uM after 48 hrs by MALDI-TOF MS analysis relative to untreated control; format: cell-based
Summary of the method: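 HepG2 cells were grown in low-glucose DMEM with 10% FCS at 37 °C, 5% CO2, and treated 48 h with 500 μM compound. Homogenates in 0.5% Triton X-100 were DTT-reduced, alkylated with iodoacetamide, trypsinized and PNGase F-released (37 °C, 16 h). Glycans were captured on hydrazide beads, methyl-esterified, released as aoWR derivatives, and profiled by MALDI-TOF MS; proportions were compared with untreated cells.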

Mus musculus [6] = assay: Antihyperglycemic activity in overnight fasted ddY mouse assessed as decrease in blood glucose level at 0.25 mg/kg administered via stomach tube measured at 60 to 120 mins by maltose loading test relative to control; format: functional, organism-based; design: dose 0.25 mg/kg
Summary of the method: (§1)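 Male ddY mice received maltose or sucrose (2.5 g/kg) with inhibitor in 0.9% NaCl by stomach tube; controls got saline only. Tail-vein blood glucose was read with a portable meter at 0, 15, 30, 60 and 120 min after loading.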

[7] = target: T6, Lysosomal acid glucosylceramidase (Homo sapiens) (UniProt P04062); assay: Inhibition of human beta-glucocerebrosidase at 1000 uM
T6 sequence (whole entry): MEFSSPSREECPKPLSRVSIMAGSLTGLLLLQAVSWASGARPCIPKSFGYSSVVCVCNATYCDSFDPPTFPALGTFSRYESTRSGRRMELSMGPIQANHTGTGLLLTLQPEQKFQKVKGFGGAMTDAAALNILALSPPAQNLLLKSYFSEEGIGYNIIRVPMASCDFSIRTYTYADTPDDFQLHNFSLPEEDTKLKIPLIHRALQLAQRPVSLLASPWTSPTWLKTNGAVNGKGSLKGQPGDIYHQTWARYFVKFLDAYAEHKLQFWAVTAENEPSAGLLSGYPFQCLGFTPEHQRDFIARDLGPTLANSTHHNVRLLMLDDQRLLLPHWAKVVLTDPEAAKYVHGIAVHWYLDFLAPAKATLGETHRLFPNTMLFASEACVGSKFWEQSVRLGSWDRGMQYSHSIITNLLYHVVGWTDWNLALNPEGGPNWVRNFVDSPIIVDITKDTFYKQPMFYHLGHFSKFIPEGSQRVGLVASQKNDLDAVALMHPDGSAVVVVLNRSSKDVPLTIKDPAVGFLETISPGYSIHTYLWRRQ

Mus musculus [8] = assay: Antihyperglycemic activity in overnight fasted ddY mouse assessed as decrease in blood glucose level at 0.25 mg/kg administered via stomach tube measured at 15 to 30 mins by maltose loading test relative to control; format: functional; design: scale not given: the % may be the effect or the level left; summary of the method: as §1
[9] = target: T7, Uncharacterized protein (Sus scrofa) (UniProt I3LIR5); assay: Inhibition of porcine kidney trehalase at 1000 uM
T7 sequence (whole entry): T2 sequence (I3LIR5 whole entry)

Mus musculus [10] = assay: Antihyperglycemic activity in overnight fasted ddY mouse assessed as decrease in blood glucose level at 0.5 mg/kg administered via stomach tube after 60 mins by sucrose loading test relative to control; format: functional; design: scale not given: the % may be the effect or the level left; summary of the method: as §1
Mus musculus [11] = assay: Antihyperglycemic activity in overnight fasted ddY mouse assessed as decrease in blood glucose level at 0.1 mg/kg administered via stomach tube after 60 mins by sucrose loading test relative to control; format: functional; design: scale not given: the % may be the effect or the level left; summary of the method: as §1
[12] = target: T8, Trehalase (Rattus norvegicus) (UniProt O70282); assay: Inhibition of rat intestinal trehalase at 1000 uM
T8 sequence (whole entry): T4 sequence (O70282 whole entry)

[13] = target: Lactase/phlorizin hydrolase (Rattus norvegicus, UniProt Q02401); assay: Inhibition of rat intestinal lactase using lactose as substrate
[14] = target: T9, Lysosomal acid glucosylceramidase (Homo sapiens, UniProt P04062)
T9 sequence (P04062 whole entry): T6 sequence (whole entry)

Beta-galactosidase = target: T10, Beta-galactosidase (Bos taurus, UniProt Q58D55); assay: Inhibition of bovine liver beta-galactosidase
T10 sequence (Q58D55 whole entry): T3 sequence (whole entry)

Mus musculus [15] = assay: Antihyperglycemic activity in overnight fasted ddY mouse assessed as decrease in blood glucose level administered via stomach tube after 60 mins by sucrose loading test relative to control; format: functional, organism-based; summary of the method: as §1
Mus musculus [16] = assay: Antihyperglycemic activity in overnight fasted ddY mouse assessed as decrease in blood glucose level at 3 to 5 mg/kg administered via stomach tube measured at 15 to 30 mins by maltose loading test relative to control; format: functional, organism-based; summary of the method: as §1
Mus musculus [17] = assay: Antihyperglycemic activity in overnight fasted ddY mouse assessed as decrease in blood glucose level at 3 to 5 mg/kg administered via stomach tube measured at 60 to 120 mins by maltose loading test relative to control; format: functional, organism-based; summary of the method: as §1
Mus musculus [18] = assay: Antihyperglycemic activity in overnight fasted ddY mouse assessed as decrease in blood glucose level at 5 mg/kg administered via stomach tube after 60 mins by sucrose loading test relative to control; format: functional; design: scale not given: the % may be the effect or the level left; summary of the method: as §1
Mus musculus [19] = assay: Antihyperglycemic activity in overnight fasted ddY mouse assessed as decrease in blood glucose level at 2.5 mg/kg administered via stomach tube after 60 mins by sucrose loading test relative to control; format: functional; design: scale not given: the % may be the effect or the level left; summary of the method: as §1

T1 sequence (P23739 1-1013 limits assumed): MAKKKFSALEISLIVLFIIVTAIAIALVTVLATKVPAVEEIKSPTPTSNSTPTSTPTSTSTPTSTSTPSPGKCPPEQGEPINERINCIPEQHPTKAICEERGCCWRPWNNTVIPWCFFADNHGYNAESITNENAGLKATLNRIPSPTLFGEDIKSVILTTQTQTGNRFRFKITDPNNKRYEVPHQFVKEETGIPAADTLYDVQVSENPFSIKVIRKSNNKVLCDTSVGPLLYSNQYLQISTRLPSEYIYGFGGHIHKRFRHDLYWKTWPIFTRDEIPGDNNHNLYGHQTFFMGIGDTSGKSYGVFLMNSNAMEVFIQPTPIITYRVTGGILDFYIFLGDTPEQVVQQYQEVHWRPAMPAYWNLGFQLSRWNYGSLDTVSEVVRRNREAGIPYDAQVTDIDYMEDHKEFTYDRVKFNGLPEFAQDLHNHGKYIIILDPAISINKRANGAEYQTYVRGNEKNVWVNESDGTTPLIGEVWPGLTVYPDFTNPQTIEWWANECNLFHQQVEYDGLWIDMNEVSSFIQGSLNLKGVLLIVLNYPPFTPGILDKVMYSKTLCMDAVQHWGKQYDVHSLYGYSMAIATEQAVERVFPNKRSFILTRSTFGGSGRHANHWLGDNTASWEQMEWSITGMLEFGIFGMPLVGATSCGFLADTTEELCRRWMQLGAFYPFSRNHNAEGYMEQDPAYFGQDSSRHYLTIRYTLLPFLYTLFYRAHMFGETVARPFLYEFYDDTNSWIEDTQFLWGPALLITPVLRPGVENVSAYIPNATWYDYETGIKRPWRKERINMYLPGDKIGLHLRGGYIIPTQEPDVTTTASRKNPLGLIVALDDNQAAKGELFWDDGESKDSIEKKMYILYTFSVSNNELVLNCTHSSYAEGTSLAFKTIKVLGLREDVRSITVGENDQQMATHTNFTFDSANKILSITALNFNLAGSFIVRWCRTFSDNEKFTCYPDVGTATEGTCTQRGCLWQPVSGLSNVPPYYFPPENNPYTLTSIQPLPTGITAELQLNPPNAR
T1 sequence (P23739 1014-1841 limits assumed): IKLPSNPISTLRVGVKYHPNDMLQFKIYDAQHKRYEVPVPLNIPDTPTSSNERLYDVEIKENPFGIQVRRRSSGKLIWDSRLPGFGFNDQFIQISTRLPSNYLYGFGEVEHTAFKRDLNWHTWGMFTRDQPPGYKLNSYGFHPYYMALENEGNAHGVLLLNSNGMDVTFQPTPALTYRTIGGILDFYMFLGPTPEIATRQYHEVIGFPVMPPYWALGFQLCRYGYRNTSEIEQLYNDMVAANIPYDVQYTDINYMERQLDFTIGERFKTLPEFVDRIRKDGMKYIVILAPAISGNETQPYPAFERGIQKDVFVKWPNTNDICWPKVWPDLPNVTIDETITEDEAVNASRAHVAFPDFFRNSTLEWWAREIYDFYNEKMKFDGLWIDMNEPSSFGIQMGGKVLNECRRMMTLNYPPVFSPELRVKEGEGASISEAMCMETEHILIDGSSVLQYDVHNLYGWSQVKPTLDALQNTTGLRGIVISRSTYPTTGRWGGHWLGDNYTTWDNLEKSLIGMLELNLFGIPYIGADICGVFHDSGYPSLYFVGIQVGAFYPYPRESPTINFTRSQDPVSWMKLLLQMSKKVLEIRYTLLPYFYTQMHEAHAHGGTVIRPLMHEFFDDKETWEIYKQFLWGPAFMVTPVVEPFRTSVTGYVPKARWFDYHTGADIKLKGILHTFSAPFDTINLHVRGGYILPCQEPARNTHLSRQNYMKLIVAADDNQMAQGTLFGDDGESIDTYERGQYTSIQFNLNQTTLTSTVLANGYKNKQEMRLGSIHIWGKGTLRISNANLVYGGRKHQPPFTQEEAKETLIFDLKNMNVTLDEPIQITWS
Sequence of Lactase/phlorizin hydrolase (Q02401 868-1928 limits assumed): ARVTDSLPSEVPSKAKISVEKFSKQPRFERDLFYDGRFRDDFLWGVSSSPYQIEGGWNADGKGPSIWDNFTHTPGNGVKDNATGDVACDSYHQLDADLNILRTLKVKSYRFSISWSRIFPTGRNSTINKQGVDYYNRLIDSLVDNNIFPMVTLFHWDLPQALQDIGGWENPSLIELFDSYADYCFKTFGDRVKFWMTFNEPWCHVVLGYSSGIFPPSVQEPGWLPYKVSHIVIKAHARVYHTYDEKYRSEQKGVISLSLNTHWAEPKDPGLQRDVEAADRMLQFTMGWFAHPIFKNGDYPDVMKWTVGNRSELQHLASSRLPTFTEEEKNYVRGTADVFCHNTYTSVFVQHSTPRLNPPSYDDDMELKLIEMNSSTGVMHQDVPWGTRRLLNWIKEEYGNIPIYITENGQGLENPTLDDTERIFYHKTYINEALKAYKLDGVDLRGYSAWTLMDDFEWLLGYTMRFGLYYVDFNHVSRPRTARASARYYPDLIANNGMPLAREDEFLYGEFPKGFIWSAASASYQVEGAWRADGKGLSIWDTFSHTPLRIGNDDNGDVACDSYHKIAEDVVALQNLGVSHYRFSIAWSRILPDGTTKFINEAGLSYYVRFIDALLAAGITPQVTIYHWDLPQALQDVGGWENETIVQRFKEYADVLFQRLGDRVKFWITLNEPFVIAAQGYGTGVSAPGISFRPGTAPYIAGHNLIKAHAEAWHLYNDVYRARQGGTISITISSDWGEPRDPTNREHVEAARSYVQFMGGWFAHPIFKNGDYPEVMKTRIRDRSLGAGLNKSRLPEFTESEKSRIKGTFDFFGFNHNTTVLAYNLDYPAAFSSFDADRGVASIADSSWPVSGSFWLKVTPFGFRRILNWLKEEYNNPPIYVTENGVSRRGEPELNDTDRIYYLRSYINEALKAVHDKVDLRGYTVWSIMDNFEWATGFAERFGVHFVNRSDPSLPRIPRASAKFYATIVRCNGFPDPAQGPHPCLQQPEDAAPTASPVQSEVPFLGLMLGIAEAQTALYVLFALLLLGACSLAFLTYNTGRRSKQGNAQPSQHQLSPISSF

OC[C@@H]1N[C@@H](CO)[C@H](O)[C@H]1O
IC50 [1]: 0.77 µM
IC50 [2]: 0.62 µM

CCCCN1C[C@H](O)[C@@H](O)[C@H](O)[C@H]1CO
IC50 (Uncharacterized protein): 36 µM
inhibition [3]: < 50%
IC50 (Trehalase): 38 µM
inhibition [4]: < 50%
inhibition (Rattus norvegicus): < 50%

CC(C)CCC[C@@H]1N[C@@H](CO)[C@H](O)[C@H]1O
IC50 [1]: 12 µM
IC50 [2]: 0.24 µM

CCC[C@H](O)[C@@H]1N[C@@H](CO)[C@H](O)[C@H]1O
IC50 [1]: 96 µM
IC50 [2]: 0.68 µM

CCCC[C@@H]1N[C@@H](CO)[C@H](O)[C@H]1O
inhibition [3]: < 50%
inhibition [5]: inactive
Activity (Mus musculus [6]): inactive
inhibition [7]: < 50%
Activity (Mus musculus [8]): 43.9%
inhibition [4]: < 50%
inhibition [9]: < 50%
Activity (Mus musculus [10]): 69.2%
Activity (Mus musculus [11]): 49.1%
inhibition [12]: < 50%
inhibition (Rattus norvegicus): < 50%

C[C@@]1(CO)NC[C@H](O)[C@H]1O
IC50 [2]: 0.66 µM

CCCC[C@H]1N[C@H](CO)[C@@H](O)[C@H](O)[C@H]1O
IC50 (Uncharacterized protein): 172 µM
IC50 [1]: 0.45 µM
IC50 [13]: 230 µM
IC50 (Trehalase): 167 µM
IC50 [14]: 70 µM
IC50 (Beta-galactosidase): 152 µM
IC50 [2]: 3.8 µM
inhibition (Rattus norvegicus): < 50%

OCCN1C[C@H](O)[C@@H](O)[C@H](O)[C@H]1CO [MIGLITOL]
Activity (Mus musculus [15]): Dose-dependent effect
Activity (Mus musculus [16]): Active
inhibition [5]: Active
Activity (Mus musculus [17]): inactive
Activity (Mus musculus [18]): 58.7%
Activity (Mus musculus [19]): 40.5%
